The source of these data is ChEMBL document CHEMBL1126679 (J Med Chem, 1993).

Assay [1] in a line: Binding affinity against 5-hydroxytryptamine 1A receptor from bovine hippocampus, used [3H]8-OH-DPAT as radioligand.
For assay [2], the target named is T1, D(2) dopamine receptor (Homo sapiens, UniProt P14416). Description: Intrinsic activity against dopamine D 2 receptor. It counts as functional. To be noted: Cricetulus griseus. The gist of the method: (§1)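 Membranes from CHO cells stably transfected with D2 receptor. Low-affinity agonist state affinity came from [3H]raclopride displacement with high GTP, and high-affinity state affinity from [3H]U-86170 displacement without GTP.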
T1 sequence (P14416 whole entry): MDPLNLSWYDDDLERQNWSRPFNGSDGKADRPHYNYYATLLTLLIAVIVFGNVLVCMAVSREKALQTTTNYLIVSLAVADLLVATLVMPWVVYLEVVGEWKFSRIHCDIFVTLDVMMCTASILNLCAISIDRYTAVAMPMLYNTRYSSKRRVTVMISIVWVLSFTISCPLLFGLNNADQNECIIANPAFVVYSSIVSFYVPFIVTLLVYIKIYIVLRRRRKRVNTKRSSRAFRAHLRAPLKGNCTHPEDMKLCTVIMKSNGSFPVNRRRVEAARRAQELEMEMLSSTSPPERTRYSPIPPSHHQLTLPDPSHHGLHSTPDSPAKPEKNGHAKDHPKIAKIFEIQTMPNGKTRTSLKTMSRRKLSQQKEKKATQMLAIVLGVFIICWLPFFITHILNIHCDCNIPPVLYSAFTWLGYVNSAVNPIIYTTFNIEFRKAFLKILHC

The target in assay [3] is T1, D(2) dopamine receptor. In words: Compound was tested for agonistic activity against D2 receptor from cloned CHO cells, used [3H]U-86170 as radioligand. The class given is functional, cell-based, Cricetulus griseus.
Assay [4] has as its target D(2) dopamine receptor (Rattus norvegicus, UniProt P61169). In words: Compound was tested for antagonistic activity against D2 receptor from rat striatum, used [3H]raclopride as radioligand. It counts as functional.
Assay [5] can be described thus: (§2) Intrinsic activity was 100% of highest possible agonist. It counts as functional. The gist of the method:
as §1

Assay [6] can be described thus: as §2. It counts as functional. This is another data set of the same source.
The target in assay [7] is T1, D(2) dopamine receptor. Description: Intrinsic activity was Determined. The class given is functional.
Assay [8] in a line: Intrinsic activity was 0%of highest possible antagonist. It counts as functional. The essentials: as §1

Sequence of D(2) dopamine receptor (Rattus norvegicus, UniProt P61169) (P61169 whole entry): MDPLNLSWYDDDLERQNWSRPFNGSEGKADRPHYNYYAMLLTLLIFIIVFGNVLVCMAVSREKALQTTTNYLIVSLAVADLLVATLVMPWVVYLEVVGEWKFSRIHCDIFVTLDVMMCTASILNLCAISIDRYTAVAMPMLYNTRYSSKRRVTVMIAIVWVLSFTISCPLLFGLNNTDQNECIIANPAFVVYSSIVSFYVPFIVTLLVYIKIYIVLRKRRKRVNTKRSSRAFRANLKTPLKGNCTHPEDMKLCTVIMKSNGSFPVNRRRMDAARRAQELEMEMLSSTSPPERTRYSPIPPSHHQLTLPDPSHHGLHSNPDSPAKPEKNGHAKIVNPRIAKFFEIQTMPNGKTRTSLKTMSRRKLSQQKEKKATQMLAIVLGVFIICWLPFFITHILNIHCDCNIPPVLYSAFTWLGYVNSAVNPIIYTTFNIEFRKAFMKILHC

In assay [1], `CCCN1[C@@H](C)C[C@@H]2Cc3cccc(OC)c3C[C@@H]21` yielded a Ki of 11 nM. At D(2) dopamine receptor [2], the Intrinsic activity came to 21%.

Turning to `CCCN1[C@H](C)C[C@@H]2Cc3cccc(OC)c3C[C@@H]21`, affinity in assay [1] was put at a Ki of 384 nM.

Regarding `Cc1[nH]c2cccc3c2c1C[C@@H]1C3C[C@H](NC(=O)C(C)(C)C)CN1C` (some centres undefined), on D(2) dopamine receptor [2], the Intrinsic activity came to 11%. Besides, on D(2) dopamine receptor [3], the Ki stood at 3.1 nM.

Regarding `CN1C[C@@H](NC(=O)C(C)(C)C)CC2c3cccc4[nH]c(Cl)c(c34)C[C@H]21` (some centres undefined), the Ki was found to be 0.47 nM at D(2) dopamine receptor [4] and 3.6 nM at D(2) dopamine receptor [3]. Moreover, at D(2) dopamine receptor [2], the Intrinsic activity came to 0%.

`C=CCN1CC[C@H]2c3c(cccc3OC)CC[C@H]21` [listing 1 of 2 here]: at D(2) dopamine receptor [3], the Ki was 6.7 nM.

As for `CCCN(CCC)[C@@H]1Cc2cccc3[nH]c(=O)n(c23)C1`, the inhibition constant (Ki) at D(2) dopamine receptor [4] worked out at 5.4 nM; at D(2) dopamine receptor [3], 1.7 nM.

With `CCCN[C@@H]1CCc2c(OC)cccc2[C@@H]1C`, the Ki came out at 179 nM on D(2) dopamine receptor [4] and 14 nM on D(2) dopamine receptor [3]. Moreover, the Intrinsic activity at D(2) dopamine receptor [2] is 3%.

In the case of `CCCN(CCC)[C@@H]1CCc2c(OC)cccc2[C@@H]1C`, the Ki is 22 nM at D(2) dopamine receptor [4] and 13 nM on D(2) dopamine receptor [3]. Moreover, the Intrinsic activity on D(2) dopamine receptor [2] came out at 0.

`CCCN1CC[C@H]2c3c(cccc3OC)CC[C@H]21` [listing 1 of 2 here]: the affinity in assay [1] corresponds to a Ki of 0.2 nM.

In the case of `C=CCN1CC[C@H]2c3cccc(O)c3CC[C@H]21`, the Ki at D(2) dopamine receptor [4] amounted to 49 nM; on D(2) dopamine receptor [3], 108 nM. Besides, on D(2) dopamine receptor [2], the Intrinsic activity is 22%.

On to `C=CCN1CC[C@@H]2c3cccc(O)c3CC[C@@H]21`, for which the values for the Ki at D(2) dopamine receptor [4] and on D(2) dopamine receptor [3] were 259 nM and 59 nM, respectively. Further, the Intrinsic activity at D(2) dopamine receptor [2] was 47%.

At D(2) dopamine receptor [4], `C=CCN1CC[C@@H]2c3cccc(OC)c3CC[C@@H]21` yielded a Ki of over 1000 nM.

Regarding `C=CCN1CC[C@@H]2Cc3c(O)cccc3C[C@H]21`, the Intrinsic activity on D(2) dopamine receptor [2] was determined as 106%.

Turning to `C=CCN1CC[C@@H]2Cc3c(cccc3OC)C[C@H]21`, the Intrinsic activity in assay [5] amounted to 100%.

`C=CCN1CC[C@H]2c3c(cccc3OC)CC[C@H]21` [listing 2 of 2 here]: at D(2) dopamine receptor [2], the Intrinsic activity worked out at 24%.

With `C=CCN1CC[C@H]2c3cccc(OC)c3CC[C@H]21`, the Intrinsic activity at D(2) dopamine receptor [2] was 0%.

In the case of `CCCN(CCC)[C@@H]1Cc2cccc3nc(O)n(c23)C1`, the Intrinsic activity in assay [6] is 91.

`CCCN1CC[C@@H]2Cc3c(O)cccc3C[C@H]21`: the Intrinsic activity at D(2) dopamine receptor [2] came to 109%.

Consider `CCCN1CC[C@@H]2Cc3c(cccc3OC)C[C@H]21`, for which the Intrinsic activity on D(2) dopamine receptor [2] was 37%.

Regarding `CCCN1CC[C@H]2c3c(cccc3OC)CC[C@H]21` [listing 2 of 2 here], the Intrinsic activity on D(2) dopamine receptor [2] was found to be 37%.

Consider `CCCN1C[C@H](CSC)C[C@@H]2c3cccc4[nH]cc(c34)C[C@H]21`, for which the Intrinsic activity at D(2) dopamine receptor [2] was 66%.

With `C=CCN1CCC2Cc3c(cccc3OC)C[C@H]21` (mixture of isomers), the Intrinsic activity in assay [5] was found to be 100%. The compound also returned a Ki on D(2) dopamine receptor [4] of over 1000 nM.

For `CCCN1CCC2Cc3c(O)cccc3C[C@H]21` (mixture of isomers), the results for the Ki at D(2) dopamine receptor [4] and on D(2) dopamine receptor [3] were 17 nM and 2.4 nM, respectively. Besides, the Intrinsic activity at D(2) dopamine receptor [2] was 79%.

On D(2) dopamine receptor [4], `C=CCN1CCC2c3cccc(OC)c3CC[C@@H]21` (mixture of isomers) gave a Ki of 99 nM. Moreover, the Intrinsic activity at D(2) dopamine receptor [2] worked out at 0%.

Regarding `CCCN1CCC2Cc3c(cccc3OC)C[C@H]21` (mixture of isomers), the results for the Ki at D(2) dopamine receptor [4] and on D(2) dopamine receptor [3] were 877 nM and 100 nM, respectively. Further, the Intrinsic activity on D(2) dopamine receptor [2] is 100%.

Consider `C=CCN1CCC2Cc3c(O)cccc3C[C@H]21` (mixture of isomers), for which the Ki on D(2) dopamine receptor [4] stood at 25 nM; at D(2) dopamine receptor [3] it was 1.4 nM. Besides, the Intrinsic activity at D(2) dopamine receptor [2] was 91%.

On to `C=CCN1CCC2c3cccc(OC)c3CC[C@H]21` (mixture of isomers), for which the Intrinsic activity at D(2) dopamine receptor [2] is 0%.

On to `C=CCN1CCC2c3c(O)cccc3CCC21` (racemic), for which, at D(2) dopamine receptor [4], affinity was put at a Ki of 25 nM. Further, the Intrinsic activity on D(2) dopamine receptor [2] came out at 13%.

For `CCCN1CCC2Cc3c(O)cccc3CC21` (racemic), the Ki at D(2) dopamine receptor [4] was 296 nM; at D(2) dopamine receptor [3], 11 nM. On D(2) dopamine receptor [2], the Intrinsic activity is 61%.

`C=CCN1CCC2Cc3c(cccc3OC)CC21` (racemic): on D(2) dopamine receptor [4], the affinity corresponds to a Ki of 429 nM.

As to `CCCN(CCC)[C@@H]1Cc2cccc3c2N(C1)C(=O)NC3` (racemic), the inhibition constant Ki was over 1000 nM on D(2) dopamine receptor [4] and 58 nM at D(2) dopamine receptor [3]. Also, the Intrinsic activity on D(2) dopamine receptor [2] turned out to be 30%.

As for `CCCN(CCC)[C@@H]1Cc2cccc3ccc(=O)n(c23)C1` (racemic), the Ki was determined as 18.8 nM on D(2) dopamine receptor [4] and 3.5 nM at D(2) dopamine receptor [3]. Moreover, the Intrinsic activity at D(2) dopamine receptor [2] amounted to 79%.

`C=CCN1CC[C@H]2c3c(cccc3OC)CC[C@H]21` (racemic) [listing 1 of 2 here] had a Ki on D(2) dopamine receptor [3] of 7 nM.

For `C=CCN1CCC2c3c(cccc3OC)CCC21` (racemic), the Intrinsic activity at D(2) dopamine receptor [2] was 0%. This compound also registered a Ki at D(2) dopamine receptor [3] of 8.5 nM.

For the compound `CCCN(CCC)[C@@H]1Cc2cccc3c2N(CC(=O)N3)C1` (racemic), at D(2) dopamine receptor [4], the affinity, expressed as Ki, was 28 nM. Moreover, the Intrinsic activity at D(2) dopamine receptor [2] came out at 70%.

Consider `CCCN(CCC)[C@@H]1Cc2cccc3nc(S)n(c23)C1` (racemic), for which the figures for the Ki at D(2) dopamine receptor [4] and at D(2) dopamine receptor [3] were 39 nM and 0.6 nM, respectively. For the same compound, the Intrinsic activity at D(2) dopamine receptor [2] was 100%.

As to `CCCN1C[C@H]2c3c(cccc3OC)CC[C@H]21` (racemic), the affinity on D(2) dopamine receptor [4] corresponds to a Ki of 329 nM.

Take `CCCN1CC[C@H]2c3c(cccc3OC)CC[C@H]21` (racemic): the Ki on D(2) dopamine receptor [4] is over 1000 nM.

In the case of `C=CCN1CC[C@H]2c3c(O)cccc3CC[C@H]21` (racemic), the Intrinsic activity on D(2) dopamine receptor [7] is 7%. The compound further had a Ki at D(2) dopamine receptor [3] of 153 nM.

For the compound `Oc1cccc2c1CC[C@@H]1NCCC[C@@H]21` (racemic), the figures for the Ki at D(2) dopamine receptor [4] and on D(2) dopamine receptor [3] were 38 nM and 11 nM, respectively. Moreover, the Intrinsic activity at D(2) dopamine receptor [2] is 53.

As to `C=CCN1CC[C@H]2c3c(cccc3OC)CC[C@H]21` (racemic) [listing 2 of 2 here], the Intrinsic activity at D(2) dopamine receptor [2] amounted to 15%.

As for `CCCN1CC[C@H]2c3cccc(OC)c3CC[C@@H]21` (racemic), the Intrinsic activity in assay [8] was determined as 0%.

Take `CCCN1CCC2c3cccc(O)c3CCC21` (racemic; 14a) [listing 1 of 2 here]: the results for the Ki on D(2) dopamine receptor [4] and at D(2) dopamine receptor [3] were 33 nM and 93 nM, respectively.

On to `CCCN1CCC2c3cccc(O)c3CCC21` (racemic; 14a) [listing 2 of 2 here], for which, at D(2) dopamine receptor [2], the Intrinsic activity is 28%.

As to `C=CCN1CCC2c3cccc(O)c3CCC21` (racemic; 14c) [listing 1 of 2 here], the Ki at D(2) dopamine receptor [3] came to 4.1 nM.

In the case of `C=CCN1CCC2c3cccc(O)c3CCC21` (racemic; 14c) [listing 2 of 2 here], the Intrinsic activity at D(2) dopamine receptor [2] is 44%.

Consider `CCCN1CCC2c3cccc(O)c3CCC21` (racemic; 15a) [listing 1 of 2 here], for which the Ki at D(2) dopamine receptor [4] is over 1000 nM; at D(2) dopamine receptor [3], 218 nM.

Turning to `CCCN1CCC2c3cccc(O)c3CCC21` (racemic; 15a) [listing 2 of 2 here], on D(2) dopamine receptor [2], the Intrinsic activity came out at 1%.

For the compound `C=CCN1CCC2c3cccc(O)c3CCC21` (racemic; 15c) [listing 1 of 2 here], the Ki stood at 198 nM at D(2) dopamine receptor [4] and 75 nM at D(2) dopamine receptor [3].

For the compound `C=CCN1CCC2c3cccc(O)c3CCC21` (racemic; 15c) [listing 2 of 2 here], the Intrinsic activity at D(2) dopamine receptor [2] stood at 29%.

Turning to `C=CCN1CC[C@H]2Cc3c(O)cccc3CC21` (single isomer, unassigned), the results for the Ki at D(2) dopamine receptor [4] and on D(2) dopamine receptor [3] were 47 nM and 235 nM, respectively. Further, the Intrinsic activity at D(2) dopamine receptor [2] was found to be 21%.

In the case of `CCCN1CC[C@H]2Cc3c(O)cccc3CC21` (single isomer, unassigned), the values for the inhibition constant (Ki) on D(2) dopamine receptor [4] and at D(2) dopamine receptor [3] were over 630 nM and 917 nM, respectively. The Intrinsic activity on D(2) dopamine receptor [2] is 18%.

Take `CCCN1CC[C@H]2c3c(cccc3OC)CC[C@H]21` (single isomer, unassigned): the inhibition constant (Ki) at D(2) dopamine receptor [4] is over 1000 nM.

On D(2) dopamine receptor [3], `CCCN1CC[C@H]2c3c(O)cccc3CC[C@H]21` (single isomer, unassigned) [listing 1 of 2 here] registered a Ki of under 50 nM.

On to `C=CCN1CC[C@H]2Cc3c(cccc3OC)CC21` (single isomer, unassigned), for which, in assay [8], the Intrinsic activity is 0%.

As for `C=CCN1CC[C@H]2c3c(cccc3OC)CC[C@H]21` (single isomer, unassigned), the Intrinsic activity on D(2) dopamine receptor [2] came out at 17%.

Turning to `CCCN1CC[C@H]2c3c(O)cccc3CC[C@H]21` (single isomer, unassigned) [listing 2 of 2 here], the Intrinsic activity at D(2) dopamine receptor [7] was found to be 0%.

What is called Ki is the equilibrium dissociation constant of an inhibitor or competing ligand from its target.
